# The list is not random: actives were taken first. Their share in the collection is about 2.2%.
# FGF22 binding = FGF22 (human) thermal shift binding; Q9HCT0; recombinant FGF22 thermal shift, SYPRO orange fluorescence; percent of sucrose octasulfate shift, DMSO zero; activity (Tm shift, normalised), % at 9.99 µM; 340,000 compounds, 1.5% hits; AID 651658;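 active = mean Tm shift, scaled 0 neutral to 100 positive control, at about 1.3% or above, every replicate too, limit read from the data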
# 697 NFkB inh = lowers PMA/ionomycin-induced NF-kB signal in 697 B cells | 697 B-cell NF-kB luciferase reporter, 16 h | inhibition, % at 4 µM | 330,000 compounds, 0.33% hits | AID 435022; in the data active = inhibition above about 35%
# Jurkat NFkB inh = inhibitors of the PMA/ionomycin-induced NF-kB reporter in Jurkat cells; PMA/ionomycin-induced NF-kB luciferase reporter, luminescence; inhibition, % at 4 µM; 330,000 compounds, 0.53% hits; in the data active = inhibition above about 50%
# NR2E3 ag-1 = NR2E3 (human) agonism; GST-NR2E3/biotin-RetCOR TR-FRET, 1536-well; Q9Y5X4; AID 2300; inhibition of corepressor binding, % at 4.78 µM; 320,000 compounds, 0.12% hits;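 active = percent inhibition above the cutoff of mean plus 3 SD of all tested compounds, set per screening campaign, cut at about 20% in these data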;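 also: 0% = DMSO wells and 100% = biotin wells as full block of FRET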
# Target sequence (Q9Y5X4 whole entry, looked up): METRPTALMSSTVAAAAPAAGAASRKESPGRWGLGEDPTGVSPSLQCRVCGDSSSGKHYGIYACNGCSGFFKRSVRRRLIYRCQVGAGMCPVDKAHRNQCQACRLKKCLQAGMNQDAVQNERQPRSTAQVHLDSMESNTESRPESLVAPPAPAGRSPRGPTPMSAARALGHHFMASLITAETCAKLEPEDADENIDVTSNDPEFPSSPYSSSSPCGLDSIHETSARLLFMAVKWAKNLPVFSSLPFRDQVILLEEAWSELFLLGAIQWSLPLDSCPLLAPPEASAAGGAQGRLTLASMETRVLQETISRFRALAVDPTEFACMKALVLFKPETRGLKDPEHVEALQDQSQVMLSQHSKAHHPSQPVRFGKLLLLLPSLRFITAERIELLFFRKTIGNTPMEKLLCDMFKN
#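 Material – GST-tagged NR2E3 plus biotinylated RetCOR corepressor · Quantity – NR2E3 fusion 1.35 nM · Times – 5 h incubation at 4 °C · Medium – pH 7.5 Tris-based buffer · Technique – TR-FRET, Eu(K)-anti-GST donor, streptavidin-D2 acceptor, ex 340, em 617/671 nm · Benchmarks – high control biotin, low control 0.6% DMSO · Format – 1536-well plates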
# miR122 inh = blocks miR-122 activity in Huh7 sensor cells; Huh7 miR-122 Renilla luciferase sensor, 48 h; neutral wells = 0, positive control = 100; activation (reporter increase), % at 12.5 µM; 340,000 compounds, 0.3% hits; AID 602342;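 active = mean replicate activation score at least 90 and every replicate individually at or above 90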;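 also: higher luciferase means less miR-122 activity so hits act as miR-122 inhibitors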
# NR2E3 ag-2 = activates human NR2E3 receptor | 360,000 compounds, 0.35% hits | inhibition of corepressor binding, % at 3.98 µM | CHO-S Gal4-NCOR/VP16-NR2E3 two-hybrid, luciferase | Q9Y5X4;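 active = inhibition above the mean of all tested compounds plus 3 SD, cut at about 70% in these data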;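 also: 0% = DMSO with NR2E3 transfected cells and 100% = cells lacking NR2E3 construct; higher means lower luciferase signal from less NR2E3 corepressor binding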
# NR2E3 ag confirm = NR2E3 agonism confirmed in two-hybrid assay. shares compounds with NR2E3 ag-2. CHO-S mammalian two-hybrid NR2E3-NCOR, luciferase luminescence. inhibition, % at 3.98 µM. 2,300 compounds, 51% hits;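 active = average inhibition above a cutoff equal to the mean inhibition of all tested compounds plus one SD, cut at about 70% in these data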;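 also: 0% = DMSO in NR2E3 cells and 100% = DMSO in cells lacking NR2E3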
# GAL4-VP16 luc = counter-screen for NR2E3 agonists: GAL4-VP16 reporter inhibitors; CHO-S GAL4-VP16 luciferase reporter, luminescence; shares compounds with NR2E3 ag-2; inhibition, % at 3.98 µM; 2,300 compounds, 29% hits;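 active = mean inhibition above a cutoff equal to the average over all tested compounds plus one standard deviation, cut at about 70% in these data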;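 also: luciferase from a UAS reporter driven by GAL4-VP16 transactivation; 0% = DMSO with VP16-transfected cells and 100% = DMSO with cells lacking VP16; higher means less reporter light so more repression of VP16 activity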
# * marks the source's active call; other numbers are inactive results; / = not tested or not shown; [ ] = dose if it differs, or a comment.
SMILES,FGF22 binding,697 NFkB inh,Jurkat NFkB inh,NR2E3 ag-1,miR122 inh,NR2E3 ag-2,NR2E3 ag confirm,GAL4-VP16 luc
CO[C@@H]1CN(C)C(=O)c2ccc(NC(C)=O)cc2OC[C@@H](C)N(CC2CC2)C[C@@H]1C,0,/,/,/,-10[16.7 µM],/,/,/
Cc1noc(C)c1NC(=O)Nc1ccc2c(c1)C(=O)N(C)[C@H]1CC[C@@H](CC(=O)N[C@H]3CCN(Cc4ccccc4)C3)O[C@@H]1CO2,0,/,/,/,10[16.7 µM],/,/,/
Cc1ccnc(NC(=O)c2ccccc2[N+](=O)[O-])c1,/,6,0,-2,0,-15,/,/
CC(=O)c1ccc(OCC(=O)NC(=O)NC2CCCCC2)cc1,0,-3,25,1,0,61,22,55
CCOc1ccc(CN(C)c2ccc(S(=O)(=O)N3CCN(C)CC3)cc2[N+](=O)[O-])cc1OC,/,-37,-4,3,-6,66,78*,69
CC(=O)NC(CCS(C)(=O)=O)C(=O)Nc1ccccc1 (centres undefined),0,13,-2,1,2,-9,/,/
O=C(Cn1nc(-c2ccccc2)c2ccccc2c1=O)Nc1ccc(O)cc1,0,12,-3,1,-2,-27,/,/
Cc1cc(C(=O)C(C)OC(=O)c2ccc(NC(=O)CC#N)cc2)c(C)n1-c1ccccc1 (centres undefined),0,-19,21,2,17,50,-17,-9
CC1(C(=O)Nc2ccc3c(c2)OCO3)CCN1C(=O)Cc1ccc(-c2ccccc2)cc1 (centres undefined),0,/,/,/,0,94*,97*,84*
Cc1ccc([C@H]2C(C(=O)O)=CC[C@@H](c3ccc(C(C)C)cc3)N2S(=O)(=O)c2ccc(C)cc2)cc1,0,-4,8,/,10,92*,51,36
CCOC(=O)c1[nH]c(C)c(C(=O)Nc2ccc(C)c(Cl)c2)c1C,/,5,-12,3,10,-17,/,/
Cc1nc2ccccc2c(N)c1C(=O)/C=C/c1ccccc1,0,-35,14,0,-1,51,-3,17
Cc1cc(C(=O)Nc2cccc3c2O[C@H](CN(C)S(=O)(=O)c2cn(C)cn2)[C@H](C)CN([C@@H](C)CO)C3=O)n(C)n1,0,/,/,/,1[16.7 µM],/,/,/
O=C1OC(Oc2ccccc2)(c2ccccc2)c2ccccc21 (centres undefined),/,14,-1,1,7,12,/,/
CC(=O)Nc1ccc(NC(=O)/C=C/c2ccccc2)cc1,1,15,-29,1,/,11,/,/
Cc1nc(NCCc2ccccc2)c2oc3ccccc3c2n1,/,-27,17,1,-5,72*,91*,76*
C[C@H](CO)N1C[C@H](C)[C@H](CN(C)C(=O)c2cccc(F)c2)Oc2ncc(-c3ccccc3)cc2C1=O,/,/,/,/,5[16.7 µM],/,/,/
O=C(C[C@@H]1CC[C@@H](NC(=O)c2ccncc2)[C@H](CO)O1)NCC1CCCCC1,0,/,/,/,3[16.7 µM],/,/,/
COc1ccc(CCN2C(=O)CSC2=Nc2ccc(C(C)C)cc2)cc1OC,0,-23,31,2,-13,49,83*,75*
Cc1ccc(S(=O)(=O)Nc2ccc3c(c2)C(=O)N([C@H](C)CO)C[C@H](C)[C@H](CN(C)S(C)(=O)=O)OCCCC[C@H](C)O3)cc1,0,/,/,/,4[16.7 µM],/,/,/
O=C([C@@H]1[C@@H](CO)[C@@H]2Cn3c(ccc(-c4ccccc4F)c3=O)[C@H]1N2C(=O)C1CC1)N1CCCCC1,0,/,/,/,6[16.7 µM],/,/,/
C[C@@H]1CN([C@H](C)CO)C(=O)c2cc(-c3ccncc3)cnc2O[C@@H]1CN(C)C(=O)C1CCCCC1,0,/,/,/,/,/,/,/
Nc1ccc(S(=O)(=O)c2ccccc2)nc1,0,1,-3,-1,-11,-37,/,/
O=C(C[C@@H]1C=C[C@@H](NC(=O)C2CCOCC2)[C@@H](CO)O1)Nc1ccc(-c2ccccc2)cc1,0,/,/,/,-3[16.7 µM],/,/,/

# Bioassay records as filed in PubChem.
